Reference: ChEMBL document CHEMBL5046217, “Discovery of New Imidazo[2,1-b]thiazole Derivatives as Potent Pan-RAF Inhibitors with Promising In Vitro and In Vivo Anti-melanoma Activity” (J Med Chem, 2021)

Experiments:
[1] = target: Serine/threonine-protein kinase B-raf (Homo sapiens, UniProt P15056); experiment: Inhibition of human wild type BRAF using myelin basic protein as substrate in presence of [gamma-33P]ATP incubated for 40 mins by scintillation counting method
In short: (§1)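 Radiometric kinase assay run at Reaction Biology. Kinase (5−10 mU) in 25 mM Tris pH 7.5, 0.02 mM EGTA, 10 mM magnesium acetate with 0.66 mg/mL myelin basic protein and [γ-33P]ATP at 1 μM ATP. Reaction started with Mg-ATP and run 40 min at room temperature, then stopped with 3% phosphoric acid. Spotted on P30 filtermat, washed, scintillation counted.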

[2] = target: Serine/threonine-protein kinase B-raf (Homo sapiens, UniProt P15056, V600E); experiment: Inhibition of human BRAF V600E mutant using myelin basic protein as substrate in presence of [gamma-33P]ATP incubated for 40 mins by scintillation counting method; in short: as §1
[3] = target: RAF proto-oncogene serine/threonine-protein kinase (Homo sapiens, UniProt P04049); experiment: Inhibition of human wild type CRAF using myelin basic protein as substrate in presence of [gamma-33P]ATP incubated for 40 mins by scintillation counting method
Sequence of RAF proto-oncogene serine/threonine-protein kinase (P04049 whole entry): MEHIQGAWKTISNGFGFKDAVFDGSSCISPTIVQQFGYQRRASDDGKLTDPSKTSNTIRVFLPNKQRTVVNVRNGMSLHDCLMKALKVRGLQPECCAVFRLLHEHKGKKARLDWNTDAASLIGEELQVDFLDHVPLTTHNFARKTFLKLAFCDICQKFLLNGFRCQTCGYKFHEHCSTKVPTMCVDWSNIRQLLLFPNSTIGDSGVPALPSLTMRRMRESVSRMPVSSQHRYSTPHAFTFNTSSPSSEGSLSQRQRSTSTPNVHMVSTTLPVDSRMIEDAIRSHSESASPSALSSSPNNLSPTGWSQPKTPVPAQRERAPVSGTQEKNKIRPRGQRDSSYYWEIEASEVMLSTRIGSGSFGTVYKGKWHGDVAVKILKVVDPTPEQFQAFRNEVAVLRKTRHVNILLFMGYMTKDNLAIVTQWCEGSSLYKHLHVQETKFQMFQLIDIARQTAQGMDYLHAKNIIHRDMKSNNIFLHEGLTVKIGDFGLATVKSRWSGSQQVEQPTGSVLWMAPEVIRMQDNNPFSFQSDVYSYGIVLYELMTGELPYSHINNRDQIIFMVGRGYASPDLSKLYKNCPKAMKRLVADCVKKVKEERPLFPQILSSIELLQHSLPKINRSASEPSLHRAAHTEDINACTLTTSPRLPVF

[4] = target: Tyrosine-protein kinase ABL1 (Homo sapiens, UniProt P00519); experiment: Inhibition of ABL1 (unknown origin) incubated for 1 hr by qPCR analysis
Sequence of Tyrosine-protein kinase ABL1 (P00519 whole entry): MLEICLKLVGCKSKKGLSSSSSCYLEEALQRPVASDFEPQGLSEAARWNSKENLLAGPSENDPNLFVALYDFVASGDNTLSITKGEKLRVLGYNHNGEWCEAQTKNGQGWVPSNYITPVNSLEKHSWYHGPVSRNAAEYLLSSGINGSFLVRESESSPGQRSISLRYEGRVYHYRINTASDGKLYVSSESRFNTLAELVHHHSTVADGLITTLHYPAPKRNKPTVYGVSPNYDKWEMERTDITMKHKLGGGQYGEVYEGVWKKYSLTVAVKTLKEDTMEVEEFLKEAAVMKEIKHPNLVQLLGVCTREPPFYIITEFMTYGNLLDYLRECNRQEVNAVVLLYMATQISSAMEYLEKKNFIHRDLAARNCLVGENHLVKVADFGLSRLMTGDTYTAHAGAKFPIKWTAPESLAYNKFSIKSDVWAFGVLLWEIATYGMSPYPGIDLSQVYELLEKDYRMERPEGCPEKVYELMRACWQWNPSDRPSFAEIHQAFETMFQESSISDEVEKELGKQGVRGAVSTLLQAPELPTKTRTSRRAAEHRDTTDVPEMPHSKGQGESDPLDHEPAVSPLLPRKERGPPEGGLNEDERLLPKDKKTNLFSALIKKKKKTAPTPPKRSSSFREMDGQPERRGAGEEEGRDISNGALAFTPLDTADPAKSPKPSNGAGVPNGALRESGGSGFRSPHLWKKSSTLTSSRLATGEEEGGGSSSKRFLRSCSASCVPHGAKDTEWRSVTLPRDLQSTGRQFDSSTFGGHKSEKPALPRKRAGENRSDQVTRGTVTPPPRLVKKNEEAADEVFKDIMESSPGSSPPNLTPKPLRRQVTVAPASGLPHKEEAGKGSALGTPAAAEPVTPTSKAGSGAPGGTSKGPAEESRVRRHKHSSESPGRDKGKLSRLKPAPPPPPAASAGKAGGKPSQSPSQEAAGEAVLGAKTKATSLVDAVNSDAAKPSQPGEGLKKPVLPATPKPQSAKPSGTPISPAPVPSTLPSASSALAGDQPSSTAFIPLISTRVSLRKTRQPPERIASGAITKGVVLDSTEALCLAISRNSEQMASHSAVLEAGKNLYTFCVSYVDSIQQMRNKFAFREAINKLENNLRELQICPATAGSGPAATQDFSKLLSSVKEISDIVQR

[5] = target: Fibroblast growth factor receptor 1 (Homo sapiens, UniProt P11362); experiment: Inhibition of FGFR1 (unknown origin) incubated for 1 hr by qPCR analysis
[6] = target: Homeodomain-interacting protein kinase 1 (Homo sapiens, UniProt Q86Z02); experiment: Inhibition of HIPK1 (unknown origin) incubated for 1 hr by qPCR analysis
Sequence of Homeodomain-interacting protein kinase 1 (Q86Z02 whole entry): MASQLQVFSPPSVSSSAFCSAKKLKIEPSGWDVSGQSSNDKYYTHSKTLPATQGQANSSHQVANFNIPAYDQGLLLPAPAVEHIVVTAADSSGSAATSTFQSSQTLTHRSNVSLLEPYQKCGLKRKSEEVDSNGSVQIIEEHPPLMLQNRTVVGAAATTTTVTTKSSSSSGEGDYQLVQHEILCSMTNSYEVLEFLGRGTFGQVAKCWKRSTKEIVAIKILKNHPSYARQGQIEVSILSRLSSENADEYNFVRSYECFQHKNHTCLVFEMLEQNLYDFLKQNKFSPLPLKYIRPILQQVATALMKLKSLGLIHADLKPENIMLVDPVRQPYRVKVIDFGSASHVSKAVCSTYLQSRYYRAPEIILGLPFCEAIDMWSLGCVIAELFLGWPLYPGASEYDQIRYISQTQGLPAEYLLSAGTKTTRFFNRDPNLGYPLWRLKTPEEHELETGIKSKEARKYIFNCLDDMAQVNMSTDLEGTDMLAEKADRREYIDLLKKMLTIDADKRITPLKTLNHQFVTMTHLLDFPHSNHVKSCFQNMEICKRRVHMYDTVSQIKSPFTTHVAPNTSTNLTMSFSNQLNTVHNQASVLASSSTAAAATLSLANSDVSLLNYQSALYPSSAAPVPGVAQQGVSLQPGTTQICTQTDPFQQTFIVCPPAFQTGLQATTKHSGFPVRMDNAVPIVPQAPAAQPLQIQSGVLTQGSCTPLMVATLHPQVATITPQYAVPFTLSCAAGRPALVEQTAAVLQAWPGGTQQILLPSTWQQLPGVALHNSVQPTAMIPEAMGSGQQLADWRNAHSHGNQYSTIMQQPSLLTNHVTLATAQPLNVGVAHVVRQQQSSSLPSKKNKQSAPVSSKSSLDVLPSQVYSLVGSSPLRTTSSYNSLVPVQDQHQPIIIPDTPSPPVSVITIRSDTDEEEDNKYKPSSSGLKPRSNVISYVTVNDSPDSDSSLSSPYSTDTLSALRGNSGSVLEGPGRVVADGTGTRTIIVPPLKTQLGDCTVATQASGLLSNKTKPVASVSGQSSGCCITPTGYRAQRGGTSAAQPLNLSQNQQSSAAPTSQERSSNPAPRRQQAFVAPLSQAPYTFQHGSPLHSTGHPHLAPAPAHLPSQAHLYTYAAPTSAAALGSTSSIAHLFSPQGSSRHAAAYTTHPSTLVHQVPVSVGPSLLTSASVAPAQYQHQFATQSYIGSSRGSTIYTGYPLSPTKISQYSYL
In short: (§2)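 Competition binding assay. Kinases were either T7-phage-tagged (grown in an E. coli BL21-derived host) or expressed in HEK-293 cells and DNA-tagged. […] Bound kinase was eluted with non-biotinylated ligand and quantified by qPCR.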

[7] = target: Mitogen-activated protein kinase 8 (Homo sapiens, UniProt P45983); experiment: Inhibition of MAPK8 (unknown origin) incubated for 1 hr by qPCR analysis; in short: as §2
Sequence of Mitogen-activated protein kinase 8 (P45983 whole entry): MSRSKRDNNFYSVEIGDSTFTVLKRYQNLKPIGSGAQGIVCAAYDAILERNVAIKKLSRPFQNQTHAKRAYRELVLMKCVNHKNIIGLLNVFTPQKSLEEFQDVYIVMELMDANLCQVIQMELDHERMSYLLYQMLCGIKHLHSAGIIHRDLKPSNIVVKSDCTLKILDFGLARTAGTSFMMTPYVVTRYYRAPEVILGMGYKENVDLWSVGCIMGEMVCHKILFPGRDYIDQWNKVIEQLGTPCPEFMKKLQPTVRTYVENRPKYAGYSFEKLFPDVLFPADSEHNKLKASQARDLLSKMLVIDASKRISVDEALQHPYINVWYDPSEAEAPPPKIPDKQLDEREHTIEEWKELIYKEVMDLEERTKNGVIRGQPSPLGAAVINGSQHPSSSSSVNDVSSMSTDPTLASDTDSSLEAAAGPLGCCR

[8] = target: Mitogen-activated protein kinase 14 (Homo sapiens, UniProt Q16539); experiment: Inhibition of MAPK14 (unknown origin) incubated for 1 hr by qPCR analysis; in short: as §2
[9] = target: Mitogen-activated protein kinase kinase kinase 20 (Homo sapiens, UniProt Q9NYL2); experiment: Inhibition of ZAK (unknown origin) incubated for 1 hr by qPCR analysis; in short: as §2
Sequence of Mitogen-activated protein kinase kinase kinase 20 (Q9NYL2 whole entry): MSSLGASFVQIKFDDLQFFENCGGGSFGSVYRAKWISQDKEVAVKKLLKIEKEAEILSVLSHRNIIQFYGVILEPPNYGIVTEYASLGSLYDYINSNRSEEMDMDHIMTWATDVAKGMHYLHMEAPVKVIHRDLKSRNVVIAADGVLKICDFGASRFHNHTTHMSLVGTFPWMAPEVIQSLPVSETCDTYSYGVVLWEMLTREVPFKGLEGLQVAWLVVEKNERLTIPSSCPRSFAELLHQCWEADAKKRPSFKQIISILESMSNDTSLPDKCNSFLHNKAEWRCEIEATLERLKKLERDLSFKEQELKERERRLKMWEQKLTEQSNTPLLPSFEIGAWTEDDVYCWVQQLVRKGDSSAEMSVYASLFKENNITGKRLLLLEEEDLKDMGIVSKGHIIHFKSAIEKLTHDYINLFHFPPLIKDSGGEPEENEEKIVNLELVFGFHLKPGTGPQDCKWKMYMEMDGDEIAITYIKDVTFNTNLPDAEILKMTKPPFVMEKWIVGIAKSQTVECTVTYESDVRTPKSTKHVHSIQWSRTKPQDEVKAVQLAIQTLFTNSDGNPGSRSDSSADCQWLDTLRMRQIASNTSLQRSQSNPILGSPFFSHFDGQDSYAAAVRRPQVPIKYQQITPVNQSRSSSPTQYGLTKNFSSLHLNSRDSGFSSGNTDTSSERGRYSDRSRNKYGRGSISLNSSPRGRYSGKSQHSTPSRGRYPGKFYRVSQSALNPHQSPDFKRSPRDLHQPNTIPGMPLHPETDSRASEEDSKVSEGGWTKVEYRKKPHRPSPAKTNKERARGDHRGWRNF

[10] = target: BDNF/NT-3 growth factors receptor (Homo sapiens, UniProt Q16620); experiment: Inhibition of NTRK2 (unknown origin) incubated for 1 hr by qPCR analysis
Sequence of BDNF/NT-3 growth factors receptor (Q16620 whole entry): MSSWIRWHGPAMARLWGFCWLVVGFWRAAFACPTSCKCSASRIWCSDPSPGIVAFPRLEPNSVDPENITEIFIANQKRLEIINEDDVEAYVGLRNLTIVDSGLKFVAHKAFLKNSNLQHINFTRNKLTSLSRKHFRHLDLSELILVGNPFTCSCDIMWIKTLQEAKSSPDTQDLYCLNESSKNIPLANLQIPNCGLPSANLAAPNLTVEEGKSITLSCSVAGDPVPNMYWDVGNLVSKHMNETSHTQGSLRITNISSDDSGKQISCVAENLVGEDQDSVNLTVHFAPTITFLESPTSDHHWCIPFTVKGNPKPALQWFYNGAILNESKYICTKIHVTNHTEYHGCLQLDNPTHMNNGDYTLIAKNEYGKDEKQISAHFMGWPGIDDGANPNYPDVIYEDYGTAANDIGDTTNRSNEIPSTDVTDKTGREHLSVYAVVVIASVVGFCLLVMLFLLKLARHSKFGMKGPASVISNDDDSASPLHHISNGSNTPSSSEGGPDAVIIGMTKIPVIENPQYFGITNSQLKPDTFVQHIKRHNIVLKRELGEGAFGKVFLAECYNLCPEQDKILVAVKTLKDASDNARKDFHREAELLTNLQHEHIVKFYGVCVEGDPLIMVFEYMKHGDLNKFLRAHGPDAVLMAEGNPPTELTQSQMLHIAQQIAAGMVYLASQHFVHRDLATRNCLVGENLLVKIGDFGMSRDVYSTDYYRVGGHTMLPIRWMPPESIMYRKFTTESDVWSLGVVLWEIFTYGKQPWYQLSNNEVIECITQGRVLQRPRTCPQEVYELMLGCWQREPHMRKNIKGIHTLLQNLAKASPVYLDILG

[11] = system: Panel leukemia (Carcinoma cell lines); experiment: Antiproliferative activity against human Panel leukemia (Carcinoma cell lines) assessed as cell growth inhibition measured after 48 hrs by SRB assay
NSCLC [12] = experiment: Antiproliferative activity against human NSCLC cell line assessed as cell growth inhibition measured after 48 hrs by SRB assay
[13] = system: Panel colon (Carcinoma cell lines); experiment: Antiproliferative activity against human Panel colon (Carcinoma cell lines) assessed as cell growth inhibition measured after 48 hrs by SRB assay
[14] = system: Panel CNS (Carcinoma cell lines); experiment: Antiproliferative activity against human Panel CNS (Carcinoma cell lines) assessed as cell growth inhibition measured after 48 hrs by SRB assay
[15] = system: Panel melanoma (Carcinoma cell lines); experiment: Antiproliferative activity against human Panel melanoma (Carcinoma cell lines) assessed as cell growth inhibition measured after 48 hrs by SRB assay
[16] = system: Panel renal (Carcinoma cell lines); experiment: Antiproliferative activity against human Panel renal (Carcinoma cell lines) assessed as cell growth inhibition measured after 48 hrs by SRB assay
[17] = system: Panel prostate (Carcinoma cell lines); experiment: Antiproliferative activity against human Panel prostate (Carcinoma cell lines) assessed as cell growth inhibition measured after 48 hrs by SRB assay
LOX IMVI = experiment: Antiproliferative activity against human LOX IMVI cells assessed as cell growth inhibition measured after 48 hrs by SRB assay
M14 [18] = experiment: Antiproliferative activity against human M14 cells assessed as cell growth inhibition measured after 48 hrs by SRB assay; conditions: M14, 48 h
SK-MEL-28 [19] = experiment: Antiproliferative activity against human SK-MEL-28 cells assessed as cell growth inhibition measured after 48 hrs by SRB assay; conditions: SK-MEL-28, 48 h
SK-MEL-5 = experiment: Antiproliferative activity against human SK-MEL-5 cells assessed as cell growth inhibition measured after 48 hrs by SRB assay; conditions: SK-MEL-5, 48 h
UACC-257 [20] = experiment: Antiproliferative activity against human UACC-257 cells assessed as cell growth inhibition measured after 48 hrs by SRB assay; conditions: UACC-257, 48 h
UACC-62 [21] = experiment: Antiproliferative activity against human UACC-62 cells assessed as cell growth inhibition measured after 48 hrs by SRB assay; conditions: UACC-62, 48 h
M14 [22] = experiment: Antiproliferative activity against human M14 cells assessed as total growth inhibition measured after 48 hrs by SRB assay; conditions: M14, 48 h
MDA-MB-435 = experiment: Antiproliferative activity against human MDA-MB-435 cells assessed as total growth inhibition measured after 48 hrs by SRB assay; conditions: MDA-MB-435, 48 h
SK-MEL-2 = experiment: Antiproliferative activity against human SK-MEL-2 cells assessed as total growth inhibition measured after 48 hrs by SRB assay; conditions: SK-MEL-2, 48 h
SK-MEL-28 [23] = experiment: Antiproliferative activity against human SK-MEL-28 cells assessed as total growth inhibition measured after 48 hrs by SRB assay; conditions: SK-MEL-28, 48 h
UACC-257 [24] = experiment: Antiproliferative activity against human UACC-257 cells assessed as total growth inhibition measured after 48 hrs by SRB assay; conditions: UACC-257, 48 h
UACC-62 [25] = experiment: Antiproliferative activity against human UACC-62 cells assessed as total growth inhibition measured after 48 hrs by SRB assay; conditions: UACC-62, 48 h
[26] = Cytotoxicity against human BJ cells assessed as cell growth inhibition incubated for 48 hrs by MTT assay; type: toxicity, cell-based
In short: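 BJ1 normal skin fibroblasts were seeded at 10 × 10³ cells/well with compound in triplicate wells and grown in DMEM-F12 at 37 °C, 5% CO₂, across an eight-point dilution series. Growth inhibition was calculated as (1 − T/C) × 100, and IC50 was taken from the dose–response curve.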

[27] = system: Panel leukemia (Carcinoma cell lines); experiment: cells; conditions: Homo sapiens, 48 h, read-out: INH
NSCLC [28] = experiment: cells; conditions: Homo sapiens, 48 h, read-out: INH
[29] = system: Panel melanoma (Carcinoma cell lines); experiment: cells; conditions: Homo sapiens, 48 h, read-out: INH
in vitro = conditions: human, BJ cells and Malme-3M cells

Work on `O=S(=O)(NCCCNc1nccc(-c2c(-c3cccc(O)c3)nc3sccn23)n1)c1cccc(F)c1` yielded an IC50 [1] of 0.0042 µM, an IC50 [2] of 0.00098 µM and an IC50 [3] of 0.005 µM. It also gave an IC50 [4] of 13.6 µM, an IC50 [5] of 10.6 µM and an IC50 [6] of 4.88 µM. It also gave an IC50 [7] of 1.87 µM, an IC50 [8] of 1.78 µM and an IC50 [9] of 10.3 µM. It also gave an IC50 [10] of 10.3 µM, an IC50 [11] of 2.04 µM and an IC50 (NSCLC [12]) of 2.55 µM. The IC50 [13] was 3.02 µM, the IC50 [14] was 3.19 µM and the IC50 [15] was 2.03 µM. It also gave an IC50 [16] of 2.93 µM, an IC50 [17] of 2.38 µM and an IC50 (LOX IMVI) of 1.91 µM. It also gave an IC50 (M14 [18]) of 2.54 µM, an IC50 (SK-MEL-28 [19]) of 2.29 µM and an IC50 (SK-MEL-5) of 1.06 µM. The IC50 (UACC-257 [20]) was 2.85 µM, the IC50 (UACC-62 [21]) was 0.75 µM and the TGI (M14 [22]) was 10.2 µM. The TGI (MDA-MB-435) was 6.51 µM, the TGI (SK-MEL-2) was 6.57 µM and the TGI (SK-MEL-28 [23]) was 6.86 µM. The TGI (UACC-257 [24]) was > 100 µM, the TGI (UACC-62 [25]) was 2.73 µM and the IC50 at 48 h [26] was 45.2 µM. For the same compound, the inhibition at 10 µM [27] was 93.8%, the inhibition at 10 µM (NSCLC [28]) was 83.1% and the inhibition at 10 µM [29] was 101%. It also gave a selectivity ratio (in vitro) of 17.4.
